Square brackets hold non-standard residues; d marks the D form. Peptide text beside a SMILES is read from it. Orn = NCCC[C@H](N)C(=O)O
Legend:
[1] = system: corneal epithelial scrape wounds; experiment: In vivo corneal epithelial wound healing; parameters: species or system C57BL/6 mice
Outline: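 C57BL/6 mice (9–13 weeks) were anaesthetised with ketamine 100 mg/kg plus xylazine 10 mg/kg ip. A 2-mm diameter corneal epithelial scrape wound was made in the right eye with an Algerbrush. Then 5 μL of test peptide (2, 64 or 640 μg/mL) or PBS vehicle was applied topically immediately, 5 min later, and at 6, 12 and 18 h. Wounds were stained with 1.5 μL 1% sodium fluorescein every 6 h until closure (24 h), imaged, and their areas measured.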

S. aureus 49525_Xen36 = experiment: Time-kill bactericidal activity, bioluminescence; format: cell-based, Staphylococcus aureus; settings: 30 minutes' incubation, Fig. 4
Outline: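 Bioluminescent S. aureus Xen36 was grown from a single colony in LB overnight at 37°C with agitation. It was diluted 1:10 into fresh LB for 2 h at 37°C to mid-log phase and adjusted by OD600 to 1 × 10⁷ CFU/mL. Then 100 μL per well was exposed to a concentration series of test peptide for 30 min. Viable-cell luminescence was read by IVIS Lumina imaging (open filter, binning 4, f-stop 1, 30 s count). Results are mean ± SE of triplicates from two independent experiments.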

P. aeruginosa 19660_Xen5 = experiment: Time-kill bactericidal activity, bioluminescence; format: cell-based, Pseudomonas aeruginosa; settings: Fig. 2
Outline: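 Luciferase-tagged strain grown from a single colony in LB at 37°C overnight with agitation, diluted 1:10 into fresh LB and grown 2 h at 37°C to mid-log. Adjusted by OD600 to 1 × 10⁷ CFU/mL and exposed to test compound at several concentrations for 0, 30, 60 and 120 min. Viable cells quantified noninvasively by bioluminescence imaging. Mean ± SE of triplicates from two independent experiments.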

Compound	wound closure vs vehicle ([1]; at 24 hours following topical ocular administration, 2, 64 or 640 μg/mL)	effect on corneal epithelial wound healing ([1]; mice, topical 5 μL RP444 2, 64 or 640 μg/mL at 0 h, 5 minutes, 6, 12, 18 hours post wound, two independent experiments, n = 7-10 mice/group)	bactericidal activity against S. aureus (S. aureus 49525_Xen36)	bactericidal activity following 60 minutes of exposure (P. aeruginosa 19660_Xen5; 60 minutes)	bactericidal activity during the short incubation time period (P. aeruginosa 19660_Xen5; 2 hours)
C[C@H](NC(=O)[C@H](Cc1ccccc1)NC(=O)[C@H](C)NC(=O)[C@H](Cc1ccccc1)NC(=O)[C@H](CCCN)NC(=O)[C@H](C)NC(=O)[C@H](Cc1ccccc1)NC(=O)[C@H](CCCN)NC(=O)[C@H](CCCN)NC(=O)[C@H](C)NC(=O)[C@H](Cc1ccccc1)NC(=O)[C@H](CCCN)NC(=O)[C@H](CCCN)NC(=O)[C@H](Cc1ccccc1)NC(=O)[C@H](CCCN)NC(=O)[C@H](CCCN)NC(=O)[C@H](C)NC(=O)[C@H](Cc1ccccc1)NC(=O)[C@H](CCCN)NC(=O)[C@H](CCCN)NC(=O)[C@H](C)NC(=O)[C@@H](N)Cc1ccccc1)C(=O)N[C@@H](Cc1ccccc1)C(=O)O [RP444] (H-FA[Orn][Orn]FA[Orn][Orn]F[Orn][Orn]FA[Orn][Orn]FA[Orn]FAFAF-OH)	No statistically significant difference in closure	did not affect corneal epithelial wound healing			
NC[C@H]1O[C@H](O[C@H]2[C@H](O)[C@@H](O[C@H]3O[C@H](CO)[C@@H](O)[C@H](N)[C@H]3O)[C@H](N)C[C@@H]2N)[C@H](N)C[C@@H]1O [tobramycin]			neither tobramycin nor vancomycin exhibited any bactericidal effect	bactericidal effects at 60 minutes	
CN[C@H](CC(C)C)C(=O)N[C@H]1C(=O)N[C@@H](CC(N)=O)C(=O)N[C@H]2C(=O)N[C@H]3C(=O)N[C@H](C(=O)N[C@H](C(=O)O)c4cc(O)cc(O)c4-c4cc3ccc4O)[C@H](O)c3ccc(c(Cl)c3)Oc3cc2cc(c3O[C@@H]2O[C@H](CO)[C@@H](O)[C@H](O)[C@H]2O[C@H]2C[C@](C)(N)[C@H](O)[C@H](C)O2)Oc2ccc(cc2Cl)[C@H]1O [vancomycin]			neither tobramycin nor vancomycin exhibited any bactericidal effect		no evidence of bactericidal activity

— PMC5730364 (Investigative Ophthalmology & Visual Science, 2017)
